Laboratory results reported in ChEMBL document CHEMBL4145474, “Discovery of novel piperonyl derivatives as diapophytoene desaturase inhibitors for the treatment of methicillin-, vancomycin- and linezolid-resistant Staphylococcus aureus infections” (Eur J Med Chem, 2018).
Activity calls are given as the source filed them. The calls are words filed in the database; no cut-off is given here.

How the values were obtained:
[1] = target: T1, 4,4'-diapophytoene desaturase (4,4'-diaponeurosporene-forming) (Staphylococcus aureus (strain Newman)) (UniProt O07855); test: Inhibition of CrtN in methicillin-resistant Staphylococcus aureus USA400 MW2 assessed as bacterial survival after 6 hrs by human whole blood killing assay (reference value: 23.33%)
T1 sequence (whole entry): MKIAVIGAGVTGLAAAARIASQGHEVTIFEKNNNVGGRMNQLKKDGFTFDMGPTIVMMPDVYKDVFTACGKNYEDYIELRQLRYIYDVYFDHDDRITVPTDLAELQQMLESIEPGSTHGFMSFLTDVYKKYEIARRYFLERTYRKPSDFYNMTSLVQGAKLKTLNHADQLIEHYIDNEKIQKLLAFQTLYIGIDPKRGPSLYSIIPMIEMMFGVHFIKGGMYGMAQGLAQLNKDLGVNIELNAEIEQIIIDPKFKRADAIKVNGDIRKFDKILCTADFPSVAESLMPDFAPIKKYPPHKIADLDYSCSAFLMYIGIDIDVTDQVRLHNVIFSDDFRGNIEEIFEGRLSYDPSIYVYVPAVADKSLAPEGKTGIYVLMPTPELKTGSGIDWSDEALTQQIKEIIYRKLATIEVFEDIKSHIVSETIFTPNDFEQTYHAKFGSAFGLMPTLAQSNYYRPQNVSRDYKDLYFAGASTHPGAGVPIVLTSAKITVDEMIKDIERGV
How it was run: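 Overnight cultures spun, resuspended in sterile PBS at 1 × 10⁷ CFU/mL, then mixed 1:10 with fresh whole blood from healthy human volunteers (final 1 × 10⁶ CFU/mL). Incubated 6 h at 37 °C; surviving CFU counted by plating dilutions on TSA. Two independent experiments.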

[2] = tested on: Staphylococcus aureus; test: Antibacterial activity against wild type Staphylococcus aureus Newman infected in BALB/c mouse assessed as decrease in bacterial survival in mouse kidney at 0.1 to 0.4 mg, ip bid administered 4.5 days before 24 hrs bacterial infection measured after 90 hrs; assay type: functional, organism-based
How it was run: (§1)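 Female BALB/c mice, 6-8 weeks old, infected retro-orbitally with 2.2 × 10⁷ CFU S. aureus Newman. Intraperitoneal dosing in 12 intervals: pre-treatment groups received a total of 50 or 200 mg/kg starting before infection; post-treatment groups received a total of 39 or 156 mg/kg starting 6 h after infection. Vehicle was ddH₂O. At 90 h post-infection, liver or kidney was homogenized in PBS/0.01% Triton X-100 and plated on TSA for CFU.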

[3] = tested on: Staphylococcus aureus; test: Antibacterial activity against methicillin/linezolid-resistant Staphylococcus aureus NRS271 infected in BALB/c mouse assessed as decrease in bacterial survival in mouse liver at 0.1 to 0.4 mg, ip bid administered 4.5 days before 24 hrs bacterial infection measured after 90 hrs; assay type: functional, organism-based
How it was run: (§2)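 6–8-week-old female BALB/c mice (SPF) dosed intraperitoneally twice daily over 4.5 d at 0.1 or 0.4 mg/bid. Pre-treatment started before infection; post-treatment started 6 h after infection. Vancomycin and linezolid controls given as pre-treatment at 0.4 mg/bid. Retro-orbital inoculation: Mu50 1.1 × 10⁹ CFU, NRS271 1.8 × 10⁸ CFU. Kidneys and livers homogenised in PBS/0.01% Triton X-100 and plated on TSA for CFU.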

[4] = tested on: Staphylococcus aureus; test: Antibacterial activity against wild type Staphylococcus aureus Newman infected in BALB/c mouse assessed as decrease in bacterial survival in mouse kidney at 0.1 to 0.4 mg, ip bid administered 4.5 days after 6 hrs bacterial infection measured after 90 hrs; assay type: functional, organism-based; how it was run: as §1
[5] = tested on: Staphylococcus aureus; test: Inhibition of pigmentation in methicillin-resistant Staphylococcus aureus USA300 LAC after 48 hrs by spectrophotometric method; assay type: functional, organism-based
How it was run: (§3)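 Bacteria grown in 4 mL TSB for 48 h at 37 °C with compound serially diluted from DMSO, in duplicate; DMSO vehicle control and non-pigmented CrtN mutant as reference. Cells from 3 mL of culture washed twice with 0.01 M PBS and pigment extracted into methanol. Absorbance read at 450 nm; IC50 fitted from the concentration series.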

[6] = tested on: Staphylococcus aureus; test: Inhibition of pigmentation in vancomycin-intermediate methicillin-resistant Staphylococcus aureus Mu50 after 48 hrs by spectrophotometric method; assay type: functional, organism-based; conditions: Mu50, 48 h; how it was run: as §3
[7] = Solubility of the compound in water by UV analysis; assay type: physicochemical
[8] = tested on: Staphylococcus aureus; test: Antibacterial activity against methicillin-resistant Staphylococcus aureus USA400 MW2 assessed as decrease in bacterial survival at 1 uM after 24 hrs by H2O2 killing assay; assay type: functional, organism-based
[9] = tested on: Staphylococcus aureus; test: Antibacterial activity against vancomycin-intermediate methicillin-resistant Staphylococcus aureus Mu50 infected in BALB/c mouse assessed as decrease in bacterial survival in mouse liver at 0.1 to 0.4 mg, ip bid administered 4.5 days before 24 hrs bacterial infection measured after 90 hrs; assay type: functional, organism-based; how it was run: as §2
[10] = target: T1, 4,4'-diapophytoene desaturase (4,4'-diaponeurosporene-forming) (Staphylococcus aureus (strain Newman)); test: Inhibition of CrtN in wild type Staphylococcus aureus Newman assessed as decrease in bacterial survival at 1 uM after 24 hrs by H2O2 killing assay relative to control; conditions: Staphylococcus aureus subsp. aureus str. Newman
How it was run: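 Bacteria were grown 24 h at 37 °C in TSB with compound, DMSO vehicle or NAC, then washed twice in PBS. Each reaction held 4 × 10⁶ CFU with H₂O₂ at 1.5% final, shaken 30 min at 37 °C and 250 rpm, then quenched with 1000 U/mL catalase. Survival was counted as CFU on TSA. Two independent experiments.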

[11] = tested on: Staphylococcus aureus; test: Antibacterial activity against vancomycin-intermediate methicillin-resistant Staphylococcus aureus Mu50 infected in BALB/c mouse assessed as decrease in bacterial survival in mouse liver at 0.1 to 0.4 mg, ip bid administered 4.5 days after 6 hrs bacterial infection measured after 90 hrs; assay type: functional, organism-based; how it was run: as §2
[12] = tested on: Staphylococcus aureus; test: Antibacterial activity against methicillin/linezolid-resistant Staphylococcus aureus NRS271 infected in BALB/c mouse assessed as decrease in bacterial survival in mouse liver at 0.1 to 0.4 mg, ip bid administered 4.5 days after 6 hrs bacterial infection measured after 90 hrs; assay type: functional, organism-based; how it was run: as §2
[13] = tested on: Staphylococcus aureus; test: Antibacterial activity against vancomycin-intermediate methicillin-resistant Staphylococcus aureus Mu50 assessed as decrease in bacterial survival at 1 uM after 24 hrs by H2O2 killing assay; assay type: functional, organism-based
[14] = tested on: HEK-293T; test: Cytotoxicity against HEK293T cells assessed as reduction in cell viability after 72 hrs by CCK-8 assay; assay type: functional; conditions: Homo sapiens
How it was run: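 HepG2 or HEK-293T cells were seeded at 5000 per well and grown 24 h at 37 °C, 5% CO₂. Cells were then exposed to compound for 72 h; compound came from DMSO, diluted in medium to final DMSO <0.4%, with a DMSO-matched vehicle control. Viability was read by 10% CCK-8 for 1 h, absorbance 450 nm, in triplicate.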

[15] = target: T1, 4,4'-diapophytoene desaturase (4,4'-diaponeurosporene-forming) (Staphylococcus aureus (strain Newman)); test: Inhibition of CrtN in methicillin-resistant Staphylococcus aureus USA300 LAC assessed as bacterial survival at 1 uM after 24 hrs by H2O2 killing assay (reference value: 29.67%)
[16] = target: T1, 4,4'-diapophytoene desaturase (4,4'-diaponeurosporene-forming) (Staphylococcus aureus (strain Newman)); test: Inhibition of CrtN in wild type Staphylococcus aureus Newman assessed as decrease in bacterial survival after 6 hrs by human whole blood killing assay relative to control; conditions: Staphylococcus aureus subsp. aureus str. Newman
How it was run: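 Tubes were incubated 6 h at 37 °C, then serial dilutions were plated on TSA to count surviving CFU. Two independent experiments, compared against vehicle.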

[17] = tested on: Staphylococcus aureus; test: Inhibition of pigmentation in methicillin/linezolid-resistant Staphylococcus aureus NRS271 after 48 hrs by spectrophotometric method; assay type: functional, organism-based; conditions: NRS271, 48 h; how it was run: as §3

With `CN(C/C=C/C=C/c1ccc(C(F)(F)F)cc1F)Cc1ccc2c(c1)OCO2.Cl` the Survival [1] was 0.93%, the Activity [2] was “Active” and the Activity [3] was “inactive”. For the same compound, the Activity [4] was “Active”, the IC50 [5] was 12.9 nM and the IC50 [6] was 2.5 nM. The solubility [7] was 8690 µg/mL, the Activity [8] was “inactive” and the Activity [9] was “Active”. For the same compound, the fold change (FC) [10] was 11.7, the Activity [11] was “Active” and the Activity [12] was “inactive”. For the same compound, the Activity [13] was “inactive”, the CC50 [14] was 92600 nM and the Survival [15] was 2.67%. For the same compound, the fold change (FC) [16] was 10.9 and the IC50 [17] was 4.1 nM.
